Sampled rows, rich in hits. Any-hit rate of the full collection: about 2.1%.
XiGFP reactiv: activators of X-chromosome reactivation in mouse fibroblasts; XiGFP mouse fibroblasts, % GFP-positive cells imaging, 3 d; cells co-treated with 5-aza-dC sensitizer; scaled so ellipticine positive control = 100%; activation, % at 7.58 µM; 0.055% of 360,000 active; AID 743238;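 active = mean normalized replicate activation at least 10% and every replicate at or above 10%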;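 note: 0% = median of on-plate neutral control wells and 100% = ellipticine 6 µM median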
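Material: SV40-immortalized XiGFP fibroblast cells, line 68-5-11 | Buffer or medium: DMEM containing 5-aza-dC | Dosing: One concentration, pinned | Times: 3 d treatment, 15 min room-temperature fixation | Controls: Ellipticine 6 µM positive control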
EWS-Fli inh: inhibitors of EWS/Fli oncoprotein transcriptional activity; A673 NR0B1-luciferase reporter, viability-normalised; inhibition, % at 12.6 µM; 0.67% of 350,000 active; AID 651661;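 active = mean inhibition of at least 50% after viability correction, with every replicate also passing that limit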;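 note: firefly luciferase signal divided by Alamar Blue viability fluorescence both relative to DMSO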
PAX8 reporter: PAX8 transcriptional activity inhibition | RMG-I TPO-luciferase reporter, SteadyGlo, 24 h | inhibition, % at 12.6 µM | 1.2% of 360,000 active | AID 652154;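 active = mean replicate inhibition at least 60% with every replicate also reaching 60%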;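 note: luciferase light reporting Pax8 driven TPO promoter activity; plate controls were median of neutral control wells for no effect and mitoxantrone controls for full effect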
INS-1E GSIS act: GLuc luminescence reporter in INS-1E cells, primary screen for activators of glucose-dependent secretion of insulin; activation, % at 16.6 µM; AID 743287; 0.61% of 370,000 active; INS-1E GLuc reporter insulin secretion, 2-3 h;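 active = lowest replicate activation of at least 40%, so every replicate reaches that level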;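 note: 0% = median of neutral control wells and 100% = median of IBMX positive control wells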
MLL AF4-AF9 inh: blocks AF4 peptide binding to human AF9 | P42568 | AlphaScreen, biotin-AF4 peptide binding to FLAG-AF9 | inhibition, % at 10 µM | 0.47% of 350,000 active | AID 651704;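 active = every replicate reaching a set inhibition limit, whatever the replicate mean, cut at about 25% in these data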;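 note: 0% = plate neutral control median and 100% = total signal loss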
Target sequence (P42568 whole entry, looked up): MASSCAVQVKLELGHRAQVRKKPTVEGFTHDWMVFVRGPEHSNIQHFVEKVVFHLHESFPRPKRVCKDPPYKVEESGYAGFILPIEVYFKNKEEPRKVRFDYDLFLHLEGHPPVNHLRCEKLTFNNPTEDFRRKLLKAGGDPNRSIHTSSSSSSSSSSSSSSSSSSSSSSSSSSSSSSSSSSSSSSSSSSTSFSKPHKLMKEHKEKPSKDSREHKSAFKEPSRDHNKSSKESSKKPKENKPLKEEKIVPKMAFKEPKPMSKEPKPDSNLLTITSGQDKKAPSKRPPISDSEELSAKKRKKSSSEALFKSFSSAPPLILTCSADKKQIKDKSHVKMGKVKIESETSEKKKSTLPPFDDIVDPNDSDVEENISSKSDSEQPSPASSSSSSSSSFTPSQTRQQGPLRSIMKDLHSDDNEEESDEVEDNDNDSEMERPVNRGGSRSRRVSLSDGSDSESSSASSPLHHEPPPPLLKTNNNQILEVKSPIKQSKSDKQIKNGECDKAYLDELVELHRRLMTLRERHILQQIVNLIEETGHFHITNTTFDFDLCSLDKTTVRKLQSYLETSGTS
PGC1a acetyl inh: PGC1a acetylation modulation, inhibitor mode; U2OS PGC1a acetylation, AlphaScreen anti-acetyl-lysine; with virally co-expressed GCN5 acetyltransferase; inhibition, % at 15.6 µM; 0.17% of 350,000 active; AID 651687;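 active = every replicate shows inhibition of at least 40%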;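 note: 0% = neutral control wells and 100% = positive control wells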
DNA binding: DNA binding small molecules; shares compounds with EWS-Fli inh; salmon sperm DNA acridine orange fluorescence polarization; AC35, µM (top dose mostly 68 µM), for the others: at the top dose activity change, negative = DNA binding; 2% of 640 active;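 active = fitted curve reaches a 35% signal fall AC35 below twice the sample's top valid tested dose, actives reach about 48 µM in these data; inactive = the rest, including activity in the rising direction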;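 note: lower polarization ratio signals compound binding to DNA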
Numbers without * were called inactive; u = inconclusive; x = not tested or not shown; ! = a repeat was not active.

SMILES | XiGFP reactiv | EWS-Fli inh | PAX8 reporter | INS-1E GSIS act | MLL AF4-AF9 inh | PGC1a acetyl inh | DNA binding
COc1ccc(C2c3cc4c(cc3OC(NNC(N)=O)C2C)OCO4)cc1 (centres undefined) | 0 | 50* | x | -21 | 5 | -4 | -9%
CN1C(=O)c2cc(NC(=O)c3ccc(C(F)(F)F)cc3)ccc2OC[C@@H]2O[C@@H](CC(=O)NC3Cc4ccccc4C3)CC[C@H]21 | 0 | 54* | 39 | -10 | 1 | 3 | 0%
C[C@@H]1CN([C@H](C)CO)C(=O)c2cc(C#CC3CC3)cnc2O[C@H]1CN(C)S(=O)(=O)c1cccc(F)c1 | -1 | -5 | x | -1 | 1 | 2 | x
O=C1CN(Cc2ccc(F)cc2)C[C@@H]2[C@H](c3ccc(-c4cccnc4)cc3)[C@@H](CO)N12 | 0 | x | x | 3 | -7 | -1 | x
COC(=O)C(CC#Cc1ccc2c(c1)[C@]1(C(=O)N2)[C@H](c2ccc(OCCO)cc2)N2[C@H](c3ccccc3)[C@H](c3ccccc3)OC(=O)[C@H]2[C@@H]1C(=O)N1CCN(c2ncccn2)CC1)C(=O)OC | x | 76* | -22 | x | -13 | x | 3%
C[C@@H]1CN([C@H](C)CO)C(=O)CCCn2nncc2CO[C@H]1CN(C)Cc1ccc(Oc2ccccc2)cc1 | 1 | 70*! | 116*! | -1 | 3 | -2 | -12%
NC(Cc1ccc(C(F)(F)F)cc1)c1csc(NC(=O)Nc2ccccc2Cc2ccccc2)n1 (centres undefined) | 0 | 56* | -7 | 10 | 6 | -16 | -9%
COc1ccc2c3c(n(C)c2c1)[C@H](CO)N(C(=O)Nc1c(C)noc1C)CC31CCN(CC2CC2)CC1 | 0 | -2 | x | 11 | 2 | -11 | x
CNC[C@H]1Oc2c(NS(=O)(=O)c3ccc(C)cc3)cccc2C(=O)N([C@H](C)CO)C[C@H]1C | -1 | 3 | -8 | 17 | -1 | 0 | x
CC(C)c1nnc(NC(=O)CCS(=O)(=O)c2ccccc2)s1 | 0 | -8 | u | 8 | -2 | 10 | x
O=C(CNC(c1ccccc1)c1ccccc1)Nc1ccccc1-c1ccccc1 | 0 | 54* | 8 | 6 | -3 | x | -11%
O=C(Nc1cccc(-c2csc(Nc3ccccc3)n2)c1)c1cc([N+](=O)[O-])cc(C(F)(F)F)c1 | 0 | -32 | -6 | 6 | 4 | x | x
COc1cc2oc3cc(C#Cc4ccc(N)cc4)ccc3c(=O)c2cc1OC | 0 | 55* | 29 | x | -30 | -2 | 1%
COc1ccc(NC(=O)N2CCCCN3[C@H](C2)[C@@H](c2ccc(C4=CCCC4)cc2)[C@@H]3CO)cc1 | x | 17 | 27 | x | -3 | -15 | x
COc1ccc(N=C(NN)c2ccc3ccccc3n2)cc1 | 0 | 72* | x | x | 4 | -20 | -1%
C[C@@H]1CN([C@@H](C)CO)C(=O)c2ccccc2-c2ccccc2CO[C@@H]1CN(C)Cc1cccnc1 | 1 | x | x | 10 | x | x | x
COc1ccc(S(=O)(=O)Nc2ccc3c(c2)OC[C@@H](C)N(C(=O)NC(C)C)C[C@@H](C)[C@H](OC)CN(C)C3=O)cc1 | 0 | 5 | -1 | -5 | -2 | 18 | x
C[C@@H]1CN([C@@H](C)CO)C(=O)Cc2cc(N(C)C)ccc2O[C@@H]1CN(C)Cc1ccccc1 | 1 | 55* | 21 | -3 | 8 | -6 | -10%
COc1ccccc1-c1cn(CC[C@H]2CC[C@@H](NC(=O)C3CCCC3)[C@@H](CO)O2)nn1 | 0 | 57* | x | 1 | -4 | -6 | -16%
O=C(Cc1nn[nH]n1)c1ccccc1O | 0 | 68* | 15 | 0 | -12 | x | -2%
CC(=NNc1ccc2ccccc2n1)c1ccccn1 | 33* | 85* | 114* | 7 | 20 | x | 8%
CNC[C@@H]1Oc2cc(C#CCC(C)C)ccc2S(=O)(=O)N([C@@H](C)CO)C[C@H]1C | 0 | 15 | x | -4 | 11 | -10 | x
CC(=O)Nc1ccc(N2CCOCC2)c(S(=O)(=O)Nc2ccccc2Cl)c1 | 0 | 0 | 2 | 4 | 1 | x | x
OC(c1ccccc1)(c1ccccc1)C1CCN(CCCOc2cc(F)cc(F)c2)CC1 | 0 | 9 | -2 | -42 | x | x | x
C[C@@H]1CN([C@@H](C)CO)C(=O)c2cc(C#CC3CC3)cnc2O[C@H]1CN(C)C(=O)C1CCCCC1 | -1 | -2 | x | -9 | x | 1 | x
SMILES | XiGFP reactiv | EWS-Fli inh | PAX8 reporter | INS-1E GSIS act | MLL AF4-AF9 inh | PGC1a acetyl inh | DNA binding
CN(C[C@H]1N[C@@H](CO)[C@@H]1c1ccc(C2=CCCC2)cc1)C(=O)c1ccc(F)cc1 | 0 | 73* | 108* | 5 | -10 | 79* | -14%
CC(C)c1cn(CC[C@@H]2CC[C@H](NS(=O)(=O)c3ccc(Cl)cc3)[C@H](CO)O2)nn1 | 7 | 8 | -5 | -3 | -2 | -4 | x
Cc1noc(C)c1NC(=O)N(C)C[C@@H]1Oc2ccc(NC(=O)c3ccncc3)cc2CC(=O)N([C@@H](C)CO)C[C@H]1C | -1 | 3 | -41 | 0 | 6 | 9 | x
CCCC(=O)Nc1ccc2c(c1)OC[C@@H](C)N(Cc1ccc(F)cc1)C[C@@H](C)[C@H](OC)CN(C)C2=O | 0 | x | -3 | -18 | -1 | 2 | x
Cc1ccc(NC(=O)COC(=O)c2nn(-c3ccc(Cl)cc3)cc2O)cc1 | 0 | -2 | -97 | -7 | 1 | -7 | x
Nc1ccc(Oc2cccc(Oc3ccc(N)cc3)c2)cc1 | 0 | 78* | 13 | -12 | -2 | x | 3%
O=c1ccc2ccccc2c2ccccc12 | 0 | 63* | 88* | -1 | -7 | x | -12%
C[C@H]1CCCCO[C@H](CN(C)Cc2ccccc2)[C@@H](C)CN([C@@H](C)CO)C(=O)c2cc(NC(=O)C3CCCCC3)ccc2O1 | 0 | 5 | 2 | -22 | 8 | 2 | x
O=C(N[C@H]1CC[C@@H](CC(=O)N2CCCCC2)O[C@H]1CO)c1cccc(F)c1 | 0 | 1 | -9 | -2 | -1 | 1 | x
COc1ccc2c3c(n(C)c2c1)[C@H](CO)N(C)CC31CCN(C(=O)C2CCC2)CC1 | 0 | x | x | -6 | x | x | x
O=C(c1cccc(S(=O)(=O)NCc2ccccc2)c1)N1CCN(c2ccccc2)CC1 | 0 | 52* | 30 | x | 4 | -3 | -8%
COC(=O)C[C@@H]1CC[C@@H]2[C@@H](COc3ccc(NC(=O)Nc4cccc(Cl)c4)cc3C(=O)N2C)O1 | 0 | 77* | 15 | -9 | 0 | -1 | 14%
CCOc1ccc(N/N=C(/C#N)C(N)=O)cc1 | x | -30 | x | -6 | -15 | -7 | x
CN(C)C(=S)N=Nc1[nH]c2ccccc2c1O | 0 | 61* | -78 | -27 | -3 | x | -7%
CC(=O)N1C[C@@H]2C(c3ccc(Br)cc3)[C@H](C1)N2CC(F)(F)F (some centres undefined) | 0 | x | x | 7 | x | x | x
